This note sets out measurements from ChEMBL document CHEMBL3271984, “Antifungal activity of 4-substituted crotonic acid esters” (1976).

≈ marks a conversion by molar mass, not a printed value. Calls of active or inactive are those of the source. No cut-off for these calls is given here.

The subject of experiment [1] is Candida albicans. Description: Antifungal activity against Candida albicans ATCC 10231 assessed as growth inhibition at pH 7 incubated for 20 hrs in presence of 10% beef serum. Format: functional. The settings on record: ATCC 10231, 20 h, read-out: MIC100. In outline:
(§1)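 Agar dilution in Sabouraud dextrose agar at pH 5.6 or 7.0, with or without 10% beef serum. C. albicans and M. mucedo were incubated 20 h at 37°; A. niger and T. mentagrophytes 5 days at 28°. The value is the minimal µg/ml giving 100% inhibition. Steps were 1 µg/ml up to 10, 2 up to 20, then 10 up to 100 µg/ml maximum.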

The test system of experiment [2] is Trichophyton mentagrophytes. Description: Antifungal activity against Trichophyton mentagrophytes ATCC 9129 assessed as growth inhibition at pH 5.6 incubated for 5 days in absence of 10% beef serum. Format: functional. The settings on record: ATCC 9129, 120 h, read-out: MIC100. Put shortly:
as §1

The subject of experiment [3] is Mucor mucedo. The experiment can be described thus: Antifungal activity against Mucor mucedo ATCC 7941 assessed as growth inhibition at pH 5.6 incubated for 20 hrs in presence of 10% beef serum. In kind it is functional. As to conditions: ATCC 7941, 20 h, read-out: MIC100. Put shortly:
as §1

Experiment [4] deals with Mucor mucedo. The experiment can be described thus: Antifungal activity against Mucor mucedo ATCC 7941 assessed as growth inhibition at pH 7 incubated for 20 hrs in presence of 10% beef serum. In kind it is functional. As to conditions: ATCC 7941, 20 h, read-out: MIC100. Put shortly: as §1
Experiment [5] deals with Mucor mucedo. Description: Antifungal activity against Mucor mucedo ATCC 7941 assessed as growth inhibition at pH 7 incubated for 20 hrs in absence of 10% beef serum. Format: functional. As to conditions: ATCC 7941, 20 h, read-out: MIC100. Put shortly:
as §1

Experiment [6] relates to Trichophyton mentagrophytes. The experiment can be described thus: Antifungal activity against Trichophyton mentagrophytes ATCC 9129 assessed as growth inhibition at pH 7 incubated for 5 days in absence of 10% beef serum. Format: functional. As to conditions: ATCC 9129, 120 h, read-out: MIC100. In outline:
as §1

In experiment [7] the test system is Mucor mucedo. Description: Antifungal activity against Mucor mucedo ATCC 7941 assessed as growth inhibition at pH 5.6 incubated for 20 hrs in absence of 10% beef serum. In kind it is functional. The settings on record: ATCC 7941, 20 h, read-out: MIC100. In outline: as §1
For experiment [8], the system named is Candida albicans. Description: Antifungal activity against Candida albicans ATCC 10231 assessed as growth inhibition at pH 5.6 incubated for 20 hrs in presence of 10% beef serum. As to conditions: ATCC 10231, 20 h, read-out: MIC100. Format: functional. Put shortly: as §1
In experiment [9] the test system is Trichophyton mentagrophytes. The experiment can be described thus: Antifungal activity against Trichophyton mentagrophytes ATCC 9129 assessed as growth inhibition at pH 5.6 incubated for 5 days in presence of 10% beef serum. Format: functional. The settings on record: ATCC 9129, 120 h, read-out: MIC100. In outline: as §1
The subject of experiment [10] is Candida albicans. The experiment can be described thus: Antifungal activity against Candida albicans ATCC 10231 assessed as growth inhibition at pH 5.6 incubated for 20 hrs in absence of 10% beef serum. As to conditions: ATCC 10231, 20 h, read-out: MIC100. In kind it is functional. In outline: as §1
For experiment [11], the system named is Aspergillus niger. Description: Antifungal activity against Aspergillus niger ATCC 1004 assessed as growth inhibition at pH 7 incubated for 5 days in absence of 10% beef serum. The settings on record: ATCC 1004, 120 h, read-out: MIC100. In kind it is functional. Put shortly:
as §1

Experiment [12] deals with Aspergillus niger. Description: Antifungal activity against Aspergillus niger ATCC 1004 assessed as growth inhibition at pH 5.6 incubated for 5 days in absence of 10% beef serum. In kind it is functional. The settings on record: ATCC 1004, 120 h, read-out: MIC100. Put shortly:
as §1

The subject of experiment [13] is Candida albicans. Description: Antifungal activity against Candida albicans ATCC 10231 assessed as growth inhibition at pH 7 incubated for 20 hrs in absence of 10% beef serum. Format: functional. As to conditions: ATCC 10231, 20 h, read-out: MIC100. Put shortly:
as §1

In experiment [14] the test system is Aspergillus niger. Description: Antifungal activity against Aspergillus niger ATCC 1004 assessed as growth inhibition at pH 7 incubated for 5 days in presence of 10% beef serum. In kind it is functional. The settings on record: ATCC 1004, 120 h, read-out: MIC100. Put shortly:
as §1

Experiment [15] concerns Trichophyton mentagrophytes. The experiment can be described thus: Antifungal activity against Trichophyton mentagrophytes ATCC 9129 assessed as growth inhibition at pH 7 incubated for 5 days in presence of 10% beef serum. Format: functional. The settings on record: ATCC 9129, 120 h, read-out: MIC100. In outline:
as §1

The test system of experiment [16] is Aspergillus niger. Description: Antifungal activity against Aspergillus niger ATCC 1004 assessed as growth inhibition at pH 5.6 incubated for 5 days in presence of 10% beef serum. The settings on record: ATCC 1004, 120 h, read-out: MIC100. In kind it is functional. In outline:
as §1

The subject of experiment [17] is Mucor mucedo. Description: Antifungal activity against Mucor mucedo ATCC 7941 incubated for 20 hrs. In kind it is functional, organism-based.
In experiment [18] the test system is Trichophyton mentagrophytes. Description: Antifungal activity against Trichophyton mentagrophytes ATCC 9129 incubated for 5 days. Format: functional, organism-based.
The test system of experiment [19] is Aspergillus niger. The experiment can be described thus: Antifungal activity against Aspergillus niger ATCC 1004 incubated for 5 days. Format: functional, organism-based.
Experiment [20] has as its system Candida albicans. The experiment can be described thus: Antifungal activity against Candida albicans ATCC 10231 incubated for 20 hrs. Format: functional, organism-based.

`CCCCOC(=O)/C=C/CBr`: the MIC with Candida albicans [1] is 40 µg/mL; in experiment [2], less than 1 µg/mL; with Mucor mucedo [3], 4 µg/mL; in the experiment with Mucor mucedo [4], 7 µg/mL; in the experiment with Mucor mucedo [5], 4 µg/mL (≈ 18.1 µM); in experiment [6], 3 µg/mL (≈ 13.6 µM). Besides, the MIC in the experiment on Mucor mucedo [7] stood at 4 µg/mL (≈ 18.1 µM); in the experiment with Candida albicans [8], 30 µg/mL; in experiment [9], 4 µg/mL; in the experiment with Candida albicans [10], 16 µg/mL (≈ 72.4 µM); in the experiment on Aspergillus niger [11], 50 µg/mL (≈ 226 µM); in the experiment with Aspergillus niger [12], 60 µg/mL (≈ 271 µM). Moreover, the MIC in the experiment with Candida albicans [13] was determined as 30 µg/mL (≈ 136 µM); with Aspergillus niger [14], 80 µg/mL; in [15], 8 µg/mL; in the experiment on Aspergillus niger [16], 100 µg/mL.
Regarding `C/C=C/C(=O)OCCCCC`, the outcome (with Mucor mucedo [17]; in [18]; in the experiment on Aspergillus niger [19]; with Candida albicans [20]) was inactive.
For `CCCCOC(=O)/C=C/CI`, the MIC is 30 µg/mL with Candida albicans [1]; less than 1 µg/mL in experiment [2]; 5 µg/mL with Mucor mucedo [3]; 7 µg/mL with Mucor mucedo [4]; 4 µg/mL (≈ 14.9 µM) with Mucor mucedo [5]; less than 1 µg/mL in experiment [6]. Further, the MIC in the experiment with Mucor mucedo [7] was found to be 2 µg/mL (≈ 7.46 µM); in the experiment with Candida albicans [8] it was 20 µg/mL; in [9], 3 µg/mL; in the experiment on Candida albicans [10] it was 10 µg/mL (≈ 37.3 µM); in the experiment on Aspergillus niger [11], 20 µg/mL (≈ 74.6 µM); in the experiment on Aspergillus niger [12], 30 µg/mL (≈ 112 µM). Moreover, the MIC came to 12 µg/mL (≈ 44.8 µM) with Candida albicans [13], 70 µg/mL in the experiment on Aspergillus niger [14], 7 µg/mL in experiment [15] and 70 µg/mL in the experiment with Aspergillus niger [16].
With `C=CC(=O)OC`, the outcome (in the experiment with Mucor mucedo [17]; in experiment [18]; in the experiment with Aspergillus niger [19]; in the experiment on Candida albicans [20]) was inactive.
Take `C/C=C/C(=O)OCC`: the outcome (in the experiment on Mucor mucedo [17]; in experiment [18]; in the experiment with Aspergillus niger [19]; in the experiment on Candida albicans [20]) was inactive.
For `C[C@@H]1[C@H](O)[C@@H](C)/C=C/C=C/C=C/C=C/C=C/C=C/C=C/[C@H](O[C@@H]2O[C@H](C)[C@@H](O)[C@H](N)[C@@H]2O)C[C@@H]2O[C@](O)(C[C@@H](O)C[C@@H](O)[C@H](O)CC[C@@H](O)C[C@@H](O)CC(=O)O[C@H]1C)C[C@H](O)[C@H]2C(=O)O` [AMPHOTERICIN B], the MIC (with Candida albicans [1]; in [2]; in the experiment with Mucor mucedo [3]; in the experiment with Mucor mucedo [4]; in the experiment with Mucor mucedo [5]; in [6]) was less than 1 µg/mL in each case. Also, the MIC (in the experiment with Mucor mucedo [7]; in the experiment on Candida albicans [8]; in [9]; in the experiment on Candida albicans [10]; in the experiment on Aspergillus niger [11]; in the experiment with Aspergillus niger [12]) was less than 1 µg/mL each time. Besides, the MIC (in the experiment on Candida albicans [13]; with Aspergillus niger [14]; in experiment [15]; with Aspergillus niger [16]) was less than 1 µg/mL throughout.
For `CCOC(=O)/C=C/CBr`, the MIC was 40 µg/mL with Candida albicans [1]; less than 1 µg/mL in experiment [2]; 7 µg/mL in the experiment with Mucor mucedo [3]; 7 µg/mL in the experiment on Mucor mucedo [4]; 6 µg/mL (≈ 31.1 µM) in the experiment on Mucor mucedo [5]; 2 µg/mL (≈ 10.4 µM) in experiment [6]. Moreover, the MIC was 5 µg/mL (≈ 25.9 µM) in the experiment on Mucor mucedo [7]; 30 µg/mL with Candida albicans [8]; 2 µg/mL in experiment [9]; 20 µg/mL (≈ 104 µM) in the experiment with Candida albicans [10]; 70 µg/mL (≈ 363 µM) with Aspergillus niger [11]; 80 µg/mL (≈ 414 µM) in the experiment on Aspergillus niger [12]. For the same compound, the MIC in the experiment with Candida albicans [13] amounted to 30 µg/mL (≈ 155 µM); in the experiment on Aspergillus niger [14], 80 µg/mL; in experiment [15], 4 µg/mL; in the experiment on Aspergillus niger [16], 90 µg/mL.
